Converted amounts (≈) assume the structure as drawn.
How the values were obtained:
Assay type in all cases: functional
[1] = test system: Aspergillus flavus; assay: Antifungal activity against Aspergillus flavus NCIM 524 assessed as growth inhibition after 3 to 4 days by serial plate dilution method
Outline: (§1)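 Agar of peptone, D-glucose and agar at pH 5.7, lawned with saline spore suspension and dried 1 h at 37 °C. Compounds in DMSO added to punched wells, DMSO solvent control. Triplicate plates held at 37 °C for 3–4 days. […] Ciclopiroxolamine standard.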

[2] = test system: Radical scavenging activity; assay: Antioxidant activity of the compound assessed as DPPH free radical scavenging activity at 125 uM after 60 mins by spectrophotometric analysis relative to control
Outline: (§2)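 DPPH• and sample stocks made in DMSO. DPPH• mixed with sample at several concentrations and brought to 4.0 mL in DMSO. Incubated 60 min at 25 °C in the dark, then absorbance read at 517 nm with solvent correction. Scavenging % = (A0−As)/A0×100 against a DPPH-only control. Ascorbic acid standard. Mean ± SD, n = 3.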

[3] = test system: Staphylococcus aureus; assay: Antibacterial activity against Staphylococcus aureus ATCC 25923 assessed as growth inhibition after 3 to 4 days by serial plate dilution method
Outline: (§3)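 Serial dilution in Mueller-Hinton broth adjusted to pH 5.0 with phosphate buffer. Standardized bacterial suspension inoculated, 16-18 h at 37 °C. Agar-well plates also used: compounds in DMSO added to punched wells, DMSO solvent control, triplicate plates held at 37 °C for 3–4 days. MIC taken as lowest concentration with no visible growth. Range tested 1.56–25 µg/mL. Ciprofloxacin standard.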

[4] = test system: Radical scavenging activity; assay: Antioxidant activity of the compound assessed as DPPH free radical scavenging activity at 250 uM after 60 mins by spectrophotometric analysis relative to control; outline: as §2
[5] = test system: Talaromyces marneffei; assay: Antifungal activity against Penicillium marneffei assessed as growth inhibition after 3 to 4 days by serial plate dilution method; outline: as §1
[6] = test system: Radical scavenging activity; assay: Antioxidant activity of the compound assessed as DPPH free radical scavenging activity at 187.5 uM after 60 mins by spectrophotometric analysis relative to control; outline: as §2
[7] = test system: Trichophyton mentagrophytes; assay: Antifungal activity against Trichophyton mentagrophytes assessed as growth inhibition after 3 to 4 days by serial plate dilution method; outline: as §1
[8] = test system: Klebsiella pneumoniae; assay: Antibacterial activity against Klebsiella pneumoniae assessed as growth inhibition after 3 to 4 days by serial plate dilution method; outline: as §3
[9] = test system: Aspergillus fumigatus; assay: Antifungal activity against Aspergillus fumigatus NCIM 902 assessed as growth inhibition after 3 to 4 days by serial plate dilution method; outline: as §1
[10] = test system: Escherichia coli; assay: Antibacterial activity against Escherichia coli ATCC 25922 assessed as growth inhibition after 3 to 4 days by serial plate dilution method; outline: as §3
[11] = test system: Radical scavenging activity; assay: Antioxidant activity of the compound assessed as DPPH free radical scavenging activity at 312.5 uM after 60 mins by spectrophotometric analysis relative to control; outline: as §2
[12] = test system: Radical scavenging activity; assay: Antioxidant activity of the compound assessed as DPPH free radical scavenging activity at 62.5 uM after 60 mins by spectrophotometric analysis relative to control; outline: as §2
[13] = test system: Pseudomonas aeruginosa; assay: Antibacterial activity against Pseudomonas aeruginosa ATCC 27853 assessed as growth inhibition after 3 to 4 days by serial plate dilution method; outline: as §3

| MIC [1] | MIC [3] | MIC [5] | MIC [7] | MIC [8] | MIC [9] | MIC [10] | MIC [13] | Compound | inhibition [2] | inhibition [4] | inhibition [6] | inhibition [11] | inhibition [12] |
| --- | --- | --- | --- | --- | --- | --- | --- | --- | --- | --- | --- | --- | --- |
| 1.56 µg/mL (≈ 4.84 µM) | 3.12 µg/mL (≈ 9.68 µM) | 3.12 µg/mL (≈ 9.68 µM) | 1.56 µg/mL (≈ 4.84 µM) | 6.25 µg/mL (≈ 19.4 µM) | 3.12 µg/mL (≈ 9.68 µM) | 6.25 µg/mL (≈ 19.4 µM) | 6.25 µg/mL (≈ 19.4 µM) | C=CCn1c(-c2cccs2)nn(CN2CCOCC2)c1=S | 71.2% | 89.9% | 83.1% | 95% | 62.3% |
| 3.12 µg/mL | – | 6.25 µg/mL | 3.12 µg/mL | – | 6.25 µg/mL | – | – | Cc1cc(C2CCCCC2)n(O)c(=O)c1.NCCO [CICLOPIROX OLAMINE] | – | – | – | – | – |
| 6.25 µg/mL (≈ 18.7 µM) | 1.56 µg/mL (≈ 4.66 µM) | 12 µg/mL (≈ 35.9 µM) | 6.25 µg/mL (≈ 18.7 µM) | 3.12 µg/mL (≈ 9.33 µM) | 12 µg/mL (≈ 35.9 µM) | 3.12 µg/mL (≈ 9.33 µM) | 3.12 µg/mL (≈ 9.33 µM) | C=CCn1c(-c2cccs2)nn(CN2CCC(C)CC2)c1=S | 53.5% | 69.7% | 68.1% | 72.4% | 50.1% |
| 1.56 µg/mL (≈ 5.02 µM) | 3.12 µg/mL (≈ 10 µM) | 3.12 µg/mL (≈ 10 µM) | 1.56 µg/mL (≈ 5.02 µM) | 6.25 µg/mL (≈ 20.1 µM) | 3.12 µg/mL (≈ 10 µM) | 6.25 µg/mL (≈ 20.1 µM) | 6.25 µg/mL (≈ 20.1 µM) | CCn1c(-c2cccs2)nn(CN2CCOCC2)c1=S | 69.8% | 88.6% | 82.8% | 93.6% | 60.4% |
| 6.25 µg/mL (≈ 19.4 µM) | 1.56 µg/mL (≈ 4.84 µM) | 12 µg/mL (≈ 37.2 µM) | 6.25 µg/mL (≈ 19.4 µM) | 3.12 µg/mL (≈ 9.67 µM) | 12 µg/mL (≈ 37.2 µM) | 3.12 µg/mL (≈ 9.67 µM) | 3.12 µg/mL (≈ 9.67 µM) | CCn1c(-c2cccs2)nn(CN2CCC(C)CC2)c1=S | 52.5% | 67.6% | 65.2% | 71.3% | 49.2% |
| 6.25 µg/mL (≈ 16.9 µM) | 1.56 µg/mL (≈ 4.21 µM) | 12 µg/mL (≈ 32.4 µM) | 6.25 µg/mL (≈ 16.9 µM) | 3.12 µg/mL (≈ 8.42 µM) | 12 µg/mL (≈ 32.4 µM) | 3.12 µg/mL (≈ 8.42 µM) | 3.12 µg/mL (≈ 8.42 µM) | CC1CCN(Cn2nc(-c3cccs3)n(-c3ccccc3)c2=S)CC1 | 51.1% | 66.9% | 61.1% | – | 44.7% |

Second part, the molecule before the results:

| Compound | MIC [1] | MIC [3] | MIC [5] | MIC [7] | MIC [8] | MIC [9] | MIC [10] | MIC [13] | inhibition [2] | inhibition [4] | inhibition [6] | inhibition [11] | inhibition [12] |
| --- | --- | --- | --- | --- | --- | --- | --- | --- | --- | --- | --- | --- | --- |
| CCn1c(-c2cccs2)nn(CN2CCN(c3cccc(C(F)(F)F)c3)CC2)c1=S | 3.12 µg/mL (≈ 6.88 µM) | 1.56 µg/mL (≈ 3.44 µM) | 6.25 µg/mL (≈ 13.8 µM) | 3.12 µg/mL (≈ 6.88 µM) | 3.12 µg/mL (≈ 6.88 µM) | 6.25 µg/mL (≈ 13.8 µM) | 3.12 µg/mL (≈ 6.88 µM) | 3.12 µg/mL (≈ 6.88 µM) | 61.1% | 80.2% | 71.3% | 81.6% | 52% |
| CCn1c(-c2cccs2)nn(CN2CCN(c3ccccc3)CC2)c1=S | 3.12 µg/mL (≈ 8.09 µM) | 6.25 µg/mL (≈ 16.2 µM) | 6.25 µg/mL (≈ 16.2 µM) | 3.12 µg/mL (≈ 8.09 µM) | 6.25 µg/mL (≈ 16.2 µM) | 6.25 µg/mL (≈ 16.2 µM) | 12 µg/mL (≈ 31.1 µM) | 12 µg/mL (≈ 31.1 µM) | 63.1% | 82.5% | 72.7% | 90.2% | 52.2% |
| O=C1O[C@H]([C@@H](O)CO)C(O)=C1O | – | – | – | – | – | – | – | – | 65% | 85.8% | 75.2% | 91.7% | 55.1% |
| O=C(O)c1cn(C2CC2)c2cc(N3CCNCC3)c(F)cc2c1=O [CIPROFLOXACIN] | – | 3.12 µg/mL (≈ 9.42 µM) | – | – | 6.25 µg/mL (≈ 18.9 µM) | – | – | – | – | – | – | – | – |
| C=CCn1c(-c2cccs2)nn(CN2CCN(c3ccccc3)CC2)c1=S | 3.12 µg/mL (≈ 7.85 µM) | 6.25 µg/mL (≈ 15.7 µM) | 6.25 µg/mL (≈ 15.7 µM) | 3.12 µg/mL (≈ 7.85 µM) | 6.25 µg/mL (≈ 15.7 µM) | 6.25 µg/mL (≈ 15.7 µM) | 12 µg/mL (≈ 30.2 µM) | 12 µg/mL (≈ 30.2 µM) | 64.4% | 84.1% | 75% | 91.6% | 54% |
| CCn1c(-c2cccs2)n[nH]c1=S | 12 µg/mL (≈ 56.8 µM) | 12 µg/mL (≈ 56.8 µM) | 25 µg/mL (≈ 118 µM) | 12 µg/mL (≈ 56.8 µM) | 12 µg/mL (≈ 56.8 µM) | 25 µg/mL (≈ 118 µM) | 12 µg/mL (≈ 56.8 µM) | 12 µg/mL (≈ 56.8 µM) | 47.1% | 53.3% | 49.6% | 62.1% | 36.4% |
| S=c1n(CN2CCOCC2)nc(-c2cccs2)n1-c1ccccc1 | 1.56 µg/mL (≈ 4.35 µM) | 12 µg/mL (≈ 33.5 µM) | 3.12 µg/mL (≈ 8.7 µM) | 1.56 µg/mL (≈ 4.35 µM) | 6.25 µg/mL (≈ 17.4 µM) | 3.12 µg/mL (≈ 8.7 µM) | 6.25 µg/mL (≈ 17.4 µM) | 6.25 µg/mL (≈ 17.4 µM) | 68.4% | 87.2% | 79.2% | – | 59.1% |
| CCn1c(-c2cccs2)nn(CN2CCN(Cc3ccccc3)CC2)c1=S | 3.12 µg/mL (≈ 7.81 µM) | 6.25 µg/mL (≈ 15.6 µM) | 6.25 µg/mL (≈ 15.6 µM) | 3.12 µg/mL (≈ 7.81 µM) | 6.25 µg/mL (≈ 15.6 µM) | 6.25 µg/mL (≈ 15.6 µM) | 12 µg/mL (≈ 30 µM) | 12 µg/mL (≈ 30 µM) | 63.2% | 83.1% | 74.5% | 90.9% | 53.5% |
| CCCN(CCC)Cn1nc(-c2cccs2)n(-c2ccccc2)c1=S | 6.25 µg/mL (≈ 16.8 µM) | 6.25 µg/mL (≈ 16.8 µM) | 12 µg/mL (≈ 32.2 µM) | 6.25 µg/mL (≈ 16.8 µM) | 6.25 µg/mL (≈ 16.8 µM) | 12 µg/mL (≈ 32.2 µM) | 12 µg/mL (≈ 32.2 µM) | 12 µg/mL (≈ 32.2 µM) | 62.6% | 81.4% | 72.1% | – | 52.1% |
| S=c1[nH]nc(-c2cccs2)n1-c1ccccc1 | 12 µg/mL (≈ 46.3 µM) | 12 µg/mL (≈ 46.3 µM) | 25 µg/mL (≈ 96.4 µM) | 12 µg/mL (≈ 46.3 µM) | 12 µg/mL (≈ 46.3 µM) | 25 µg/mL (≈ 96.4 µM) | 12 µg/mL (≈ 46.3 µM) | 12 µg/mL (≈ 46.3 µM) | 45.7% | 51.2% | 47.9% | 65.1% | 36.1% |
| C=CCn1c(-c2cccs2)n[nH]c1=S | 12 µg/mL (≈ 53.7 µM) | 25 µg/mL (≈ 112 µM) | 25 µg/mL (≈ 112 µM) | 12 µg/mL (≈ 53.7 µM) | 25 µg/mL (≈ 112 µM) | 25 µg/mL (≈ 112 µM) | 12 µg/mL (≈ 53.7 µM) | 12 µg/mL (≈ 53.7 µM) | 45.2% | 55.5% | 47.4% | 68.8% | 40.7% |
